The text below walks through data of ChEMBL document CHEMBL4138248, “Discovery of naphtho[1,2-d]oxazole derivatives as potential anti-HCV agents through inducing heme oxygenase-1 expression” (Eur J Med Chem, 2018).

pEC50, pIC50: −log10 of the molar value.

Data set [1] concerns Hepatitis C virus. Kind of data set: Antiviral activity against HCV infected in human Ava5 cells assessed as inhibition of viral RNA replication at 5 uM after 3 days by RT-qPCR method relative to control. Format: functional, Hepacivirus hominis. To be noted: Ava5, 72 h. The essentials:
(§1)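 Ava5 replicon cells were exposed to 5 or 20 μM for 3 days, starting from 10 mM DMSO stocks diluted in medium. HCV RNA was quantified by RT-qPCR against gapdh and expressed as % inhibition relative to untreated control. Ribavirin was the reference drug. Mean ± SD of three independent experiments.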
A general note: Real-time PCR tracks product formation cycle by cycle.

The subject of data set [2] is Hepatitis C virus. Kind of data set: Antiviral activity against HCV infected in human Ava5 cells assessed as inhibition of viral RNA replication at 20 uM after 3 days by RT-qPCR method relative to control. To be noted: Ava5, 72 h. Format: functional, Hepacivirus hominis. An outline of the steps: as §1
Data set [3] in a line: Cytotoxicity against human Ava5 cells assessed as cell viability at 20 uM after 72 hrs by XTT assay relative to control. Format: cell-based. To be noted: read-out: Activity. The essentials: (§2)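 XTT viability assay run alongside the antiviral assays. Ava5 cells were plated at 5×10^3 per well and exposed to 20 or 200 μM for 72 h at 37 °C in humidified 5% CO₂. Viability is expressed as % of untreated cells.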

Data set [4] can be described thus: Cytotoxicity against human Ava5 cells assessed as cell viability at 200 uM after 72 hrs by XTT assay relative to control. The format is cell-based. The settings on record: read-out: Activity. The essentials: as §2
For data set [5], the system named is Hepatitis C virus. Kind of data set: Antiviral activity against HCV infected in human Ava5 cells assessed as inhibition of viral RNA replication after 3 days by RT-qPCR method. The format is functional, organism-based, Hepacivirus hominis. The settings on record: Ava5, 72 h. An outline of the steps:
(§3)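 Ava5 cells (Huh-7 hepatoma cells carrying an HCV replicon, grown in DMEM/10% FBS with 1 mg·mL⁻¹ G418) were treated for 3 days with a range of concentrations. HCV RNA was measured by RT-qPCR and normalized to cellular gapdh mRNA. Values are mean ± SD of three independent experiments, each in triplicate.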

Data set [6] in a line: Cytotoxicity against human Ava5 cells assessed as decrease in cell viability after 72 hrs by XTT assay. Format: cell-based. The essentials: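 XTT assay on […] Ava5 cells at 5×10^3 per well with serial dilutions for 72 h at 37 °C in 5% CO₂. CC50 is the concentration giving 50% growth inhibition.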
Data set [7] is described as follows: Selectivity index, ratio of CC50 for human Ava5 cells to IC50 for HCV. The settings on record: read-out: Ratio CC50/IC50. Format: toxicity. The essentials: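 SI = CC50/IC50. CC50 comes from 72 h XTT in […] Ava5 cells. IC50 is the concentration giving 50% inhibition of HCV, measured by RT-qPCR after 3 days in Ava5 cells.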
Data set [8] has as its system Hepatitis C virus. Kind of data set: Antiviral activity against HCV infected in human Huh7 cells assessed as inhibition of viral RNA replication after 3 days by RT-qPCR method. The format is functional, organism-based, Hepacivirus hominis. To be noted: Huh-7, 72 h.
The subject of data set [9] is Hepatitis C virus. Kind of data set: Antiviral activity against HCV Con1 infected in human Ava5 cells assessed as inhibition of viral RNA replication after 3 days by RT-qPCR method. Format: functional, organism-based, Hepacivirus hominis. To be noted: isolate Con1, Ava5, 72 h. An outline of the steps: as §3

As usually defined, the inhibition is how much of the control response was suppressed. With `COc1ccc(-c2nc3c(cc(Nc4ccc(Cl)cc4)c4ccccc43)o2)cc1`, the inhibition at 5 µM with Hepatitis C virus [1] is 4.5%. In the data set on Hepatitis C virus [2], the inhibition at 20 µM is 8.5%. For the same compound, the viability at 72 h, 20 µM in data set [3] was 83.7%. In data set [4], the viability at 72 h, 200 µM was 23.4%.
Taken in the same sequence, the figures for `COc1ccc(-c2nc3c(cc(N(C)c4ccc(Cl)cc4)c4ccccc43)o2)cc1` were 2.5%, 6.5%, 107% and 93%.
Taken in the same sequence, the figures for `CN(c1ccc(Cl)cc1)c1cc2oc(-c3ccc(Cl)cc3)nc2c2ccccc12` were 1.1%, 2.56%, 86.4% and 30.2%.
Taken in the same sequence, the figures for `COc1ccc(-c2nc3c(cc(Nc4ccccc4)c4ccccc43)o2)cc1` were 3.7%, 5.31%, 86.3% and 68.5%.
Regarding `Clc1ccc(Nc2cc3oc(-c4ccccc4)nc3c3ccccc23)cc1`, in the data set with Hepatitis C virus [1], the inhibition at 5 µM is 1.2%. In the data set on Hepatitis C virus [2], the inhibition at 20 µM amounted to 3.53%. The viability at 72 h, 20 µM in data set [3] was determined as 107%. Also, the viability at 72 h, 200 µM in data set [4] stood at 93%.
Consider `Clc1ccc(-c2nc3c(cc(Nc4ccccc4)c4ccccc43)o2)cc1`, for which the inhibition at 5 µM in the data set on Hepatitis C virus [1] turned out to be 2.5%. Also, in the data set with Hepatitis C virus [2], the inhibition at 20 µM was 3.33%. In addition, the viability at 72 h, 20 µM in [3] was determined as 99.9%. For the same compound, the viability at 72 h, 200 µM in [4] amounted to 62.4%.
The like results for `COc1ccc(Nc2cc3oc(-c4ccc(OC)cc4)nc3c3ccccc23)cc1` were, in that order, 3.2%, 5.6%, 63.4% and 28.5%.
What is called pIC50 is the negative decadic logarithm of the IC50, by convention in mol/L. By CC50 is commonly meant the concentration that lowers cell viability or growth by half. For the compound `COc1ccc(Nc2cc3oc(-c4ccccc4)nc3c3ccccc23)cc1`, in the data set with Hepatitis C virus [1], the inhibition at 5 µM was found to be 75.5%. Further, in the data set with Hepatitis C virus [2], the inhibition at 20 µM is 86.7%. The viability at 72 h, 20 µM in data set [3] is 92.7%. Besides, the viability at 72 h, 200 µM in data set [4] stood at 37.1%. In addition, the pIC50 with Hepatitis C virus [5] was 5.49. Besides, the CC50 at 72 h in data set [6] was found to be 158 µM. Further, the selectivity ratio in [7] stood at 48.4.
In the case of `CN(c1ccccc1)c1cc2oc(-c3ccc(Cl)cc3)nc2c2ccccc12`, in the data set with Hepatitis C virus [1], the inhibition at 5 µM is 4.2%. The inhibition at 20 µM in the data set on Hepatitis C virus [2] is 5.12%. The viability at 72 h, 20 µM in [3] was found to be 94.7%. Also, in [4], the viability at 72 h, 200 µM turned out to be 29.6%.
The like results for `COc1ccc(-c2nc3c(cc(N(C)c4ccccc4)c4ccccc43)o2)cc1` were, in that order, 2.5%, 3.21%, 69.2% and 54%.
Consider `CN(c1ccccc1)c1cc2oc(-c3ccco3)nc2c2ccccc12`, for which the inhibition at 5 µM in the data set with Hepatitis C virus [1] was found to be 2.9%. For the same compound, the inhibition at 20 µM in the data set on Hepatitis C virus [2] was 3.54%. In addition, in [3], the viability at 72 h, 20 µM turned out to be 88.8%. In data set [4], the viability at 72 h, 200 µM is 40.6%.
For `COc1ccc(-c2nc3c(cc(N(C)c4ccc(OC)cc4)c4ccccc43)o2)cc1`, the inhibition at 5 µM with Hepatitis C virus [1] came to 5.6%. The inhibition at 20 µM in the data set with Hepatitis C virus [2] amounted to 8.5%. For the same compound, in data set [3], the viability at 72 h, 20 µM came out at 73.6%. Moreover, the viability at 72 h, 200 µM in data set [4] is 56.3%.
Taken in the same sequence, the figures for `c1ccc(Nc2cc3oc(-c4ccccc4)nc3c3ccccc23)cc1` were 3.51%, 4.28%, 87% and 25.5%.
Regarding `Clc1ccc(Nc2cc3oc(-c4ccc(Cl)cc4)nc3c3ccccc23)cc1`, the inhibition at 5 µM in the data set with Hepatitis C virus [1] turned out to be 8.1%. The inhibition at 20 µM in the data set on Hepatitis C virus [2] turned out to be 55.2%. For the same compound, in [3], the viability at 72 h, 20 µM turned out to be 60.2%. Moreover, in [4], the viability at 72 h, 200 µM stood at 27.5%. Moreover, in the data set on Hepatitis C virus [5], the pIC50 was 4.75. Also, in data set [6], the CC50 at 72 h was 83.7 µM. Besides, in data set [7], the selectivity ratio worked out at 4.71.
Regarding `COc1ccc(N(C)c2cc3oc(-c4ccco4)nc3c3ccccc23)cc1`, the inhibition at 5 µM in the data set with Hepatitis C virus [1] was 2.5%. Moreover, the inhibition at 20 µM in the data set with Hepatitis C virus [2] came out at 31.5%. Further, the viability at 72 h, 20 µM in data set [3] turned out to be 49.5%. Also, the viability at 72 h, 200 µM in data set [4] came to 32.3%.
`COc1ccc(Nc2cc3oc(-c4ccc(Cl)cc4)nc3c3ccccc23)cc1`: the inhibition at 5 µM with Hepatitis C virus [1] is 3.2%. The inhibition at 20 µM with Hepatitis C virus [2] amounted to 35.6%. The viability at 72 h, 20 µM in data set [3] is 103%. Moreover, the viability at 72 h, 200 µM in data set [4] was 98.2%.
For `NC(=O)c1ncn([C@@H]2O[C@H](CO)[C@@H](O)[C@H]2O)n1` [RIBAVIRIN], the inhibition at 5 µM with Hepatitis C virus [1] was determined as 31.2%. The inhibition at 20 µM with Hepatitis C virus [2] worked out at 65.7%. In addition, the viability at 72 h, 20 µM in [3] came out at 71.4%. Besides, in [4], the viability at 72 h, 200 µM was determined as 26.8%. Also, the pIC50 with Hepatitis C virus [5] was 4.88. Moreover, in [6], the CC50 at 72 h came to 106 µM. The selectivity ratio in data set [7] was 8.08.
Take `Clc1ccc(Nc2cc3oc(-c4ccco4)nc3c3ccccc23)cc1`: the inhibition at 5 µM with Hepatitis C virus [1] was determined as 3.2%. In the data set with Hepatitis C virus [2], the inhibition at 20 µM came out at 4.51%. Moreover, the viability at 72 h, 20 µM in data set [3] turned out to be 83.5%. Also, the viability at 72 h, 200 µM in data set [4] was found to be 28.9%.
In the case of `COc1ccc(N(C)c2cc3oc(-c4ccc(Cl)cc4)nc3c3ccccc23)cc1`, the inhibition at 5 µM in the data set on Hepatitis C virus [1] amounted to 2.4%. In the data set on Hepatitis C virus [2], the inhibition at 20 µM stood at 2.65%. In addition, the viability at 72 h, 20 µM in data set [3] is 94.7%. Further, the viability at 72 h, 200 µM in data set [4] was 29.6%.
Taken in the same sequence, the figures for `CN(c1ccc(Cl)cc1)c1cc2oc(-c3ccccc3)nc2c2ccccc12` were 1.2%, 1.21%, 81% and 25.5%.
Turning to `COc1ccc(N(C)c2cc3oc(-c4ccccc4)nc3c3ccccc23)cc1`, the inhibition at 5 µM in the data set on Hepatitis C virus [1] stood at 3.4%. The inhibition at 20 µM in the data set with Hepatitis C virus [2] amounted to 3.51%. In addition, in [3], the viability at 72 h, 20 µM stood at 83.6%. The viability at 72 h, 200 µM in data set [4] stood at 27.5%.
Taken in the same sequence, the figures for `CN(c1ccccc1)c1cc2oc(-c3ccccc3)nc2c2ccccc12` were 1.5%, 2.31%, 82.3% and 25.5%.
Consider `c1ccc(Nc2cc3oc(-c4ccco4)nc3c3ccccc23)cc1`, for which the inhibition at 5 µM in the data set on Hepatitis C virus [1] stood at 1.8%. In the data set with Hepatitis C virus [2], the inhibition at 20 µM was 2.53%. Further, the viability at 72 h, 20 µM in data set [3] came out at 81.2%. Further, in [4], the viability at 72 h, 200 µM amounted to 31.5%.
As for `CN(c1ccc(Cl)cc1)c1cc2oc(-c3ccco3)nc2c2ccccc12`, the inhibition at 5 µM in the data set on Hepatitis C virus [1] amounted to 2.7%. The inhibition at 20 µM in the data set with Hepatitis C virus [2] is 3.12%. The viability at 72 h, 20 µM in data set [3] amounted to 73%. In addition, the viability at 72 h, 200 µM in [4] came to 26.5%.
For orientation: pEC50 means −log10 of the EC50, conventionally taken in molar units. For the compound `COc1cc(NCc2cc3ccccc3oc2=O)cc(OC)c1OC`, the pEC50 in the data set on Hepatitis C virus [8] is 4.92.
For `Cc1ccc2nc(Nc3ccc([N+](=O)[O-])cc3)sc2c1`, in the data set with Hepatitis C virus [9], the pEC50 was 5.10.
